From ChEMBL document CHEMBL2062460, “Disubstituted thiourea derivatives and their activity on CNS: synthesis and biological evaluation” (Eur J Med Chem, 2012)
Values after ≈ are worked out from the molar mass of the structure shown. Active and inactive are the calls of the source. The rule behind the calls is not given here.

What was measured:
Micrococcus luteus [1] = assay: Antibacterial activity against Micrococcus luteus ATCC 10240 after 18 hrs by twofold serial agar dilution technique; format: functional; conditions: ATCC 10240, 18 h
[2] = system: Staphylococcus epidermidis; assay: Antibacterial activity against methicillin-resistant Staphylococcus epidermidis clinical isolate 377/09 after 18 hrs by twofold serial agar dilution technique; format: functional; conditions: clinical isolate 377/09, 18 h
Summary of the method: (§1)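 Clinical isolates came from patients in Warsaw Medical University Hospitals and were classed as methicillin-susceptible or -resistant. MIC was determined by twofold serial agar dilution on Mueller–Hinton II agar (CLSI), 3.125–400 µg/mL in agar, with compounds in methanol or DMSO. Inoculum was 10^4 CFU/mL and plates were read after 18 h at 35 °C.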

[3] = system: Staphylococcus epidermidis; assay: Antibacterial activity against methicillin-resistant Staphylococcus epidermidis clinical isolate 340/09 after 18 hrs by twofold serial agar dilution technique; format: functional; conditions: clinical isolate 340/09, 18 h; summary of the method: as §1
Staphylococcus aureus [4] = assay: Antibacterial activity against methicillin-susceptible Staphylococcus aureus clinical isolate 269/08 after 18 hrs by twofold serial agar dilution technique; format: functional; conditions: clinical isolate 269/08, 18 h; summary of the method: as §1
[5] = system: Staphylococcus epidermidis; assay: Antibacterial activity against methicillin-resistant Staphylococcus epidermidis clinical isolate 343/09 after 18 hrs by twofold serial agar dilution technique; format: functional; conditions: clinical isolate 343/09, 18 h; summary of the method: as §1
Staphylococcus aureus [6] = assay: Antibacterial activity against methicillin-susceptible Staphylococcus aureus clinical isolate 267/08 after 18 hrs by twofold serial agar dilution technique; format: functional; conditions: clinical isolate 267/08, 18 h; summary of the method: as §1
Enterococcus hirae [7] = assay: Antibacterial activity against Enterococcus hirae ATCC 10541 after 18 hrs by twofold serial agar dilution technique; format: functional; conditions: ATCC 10541, 18 h
[8] = system: Staphylococcus epidermidis; assay: Antibacterial activity against Staphylococcus epidermidis ATCC 12228 at 400 ug/disc after 18 hrs by disc diffusion method; format: functional; conditions: ATCC 12228, 18 h, read-out: DIZ
Summary of the method: (§2)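 Disc diffusion per CLSI on Mueller–Hinton II agar; 9 mm paper discs loaded from methanol or DMSO solutions to 400 µg per disc, dried; growth inhibition zone diameter read after 18 h at 35 °C.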

Staphylococcus aureus [9] = assay: Antibacterial activity against methicillin-resistant Staphylococcus aureus clinical isolate 307/08 after 18 hrs by twofold serial agar dilution technique; format: functional; conditions: clinical isolate 307/08, 18 h; summary of the method: as §1
[10] = system: Bordetella bronchiseptica; assay: Antibacterial activity against Bordetella bronchiseptica ATCC 4617 at 400 ug/disc after 18 hrs by disc diffusion method; format: functional, organism-based; summary of the method: as §2
Enterococcus hirae [11] = assay: Antibacterial activity against Enterococcus hirae ATCC 10541 at 400 ug/disc after 18 hrs by disc diffusion method; format: functional; conditions: for zone of inhibition at 400 µg/disc: ATCC 10541, 18 h, read-out: DIZ; summary of the method: as §2
Pseudomonas aeruginosa [12] = assay: Antibacterial activity against Pseudomonas aeruginosa NCTC 6749 at 400 ug/disc after 18 hrs by disc diffusion method; format: functional, organism-based; summary of the method: as §2
Candida albicans [13] = assay: Antifungal activity against Candida albicans ATCC 10231 at 400 ug/disc after 18 hrs by disc diffusion method; format: functional, organism-based
Summary of the method: (§3)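 Yeasts tested by disc diffusion (CLSI) on RPMI agar with 2% glucose; 9 mm paper discs bearing 400 µg compound from methanol or DMSO solution; inhibition zone diameter read after 18 h at 35 °C.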

Bacillus subtilis [14] = assay: Antibacterial activity against Bacillus subtilis ATCC 6633 after 18 hrs by twofold serial agar dilution technique; format: functional; conditions: ATCC 6633, 18 h
Bacillus subtilis [15] = assay: Antibacterial activity against Bacillus subtilis ATCC 6633 at 400 ug/disc after 18 hrs by disc diffusion method; format: functional; conditions: ATCC 6633, 18 h, read-out: DIZ; summary of the method: as §2
Staphylococcus aureus [16] = assay: Antibacterial activity against Staphylococcus aureus ATCC 29213 at 400 ug/disc after 18 hrs by disc diffusion method; format: functional; conditions: ATCC 29213, 18 h, read-out: DIZ; summary of the method: as §2
Staphylococcus aureus [17] = assay: Antibacterial activity against methicillin-resistant Staphylococcus aureus clinical isolate 376/09 after 18 hrs by twofold serial agar dilution technique; format: functional; conditions: clinical isolate 376/09, 18 h; summary of the method: as §1
Micrococcus luteus [18] = assay: Antibacterial activity against Micrococcus luteus ATCC 9341 after 18 hrs by twofold serial agar dilution technique; format: functional; conditions: ATCC 9341, 18 h
[19] = system: Staphylococcus epidermidis; assay: Antibacterial activity against methicillin-resistant Staphylococcus epidermidis clinical isolate 316/08 after 18 hrs by twofold serial agar dilution technique; format: functional; conditions: clinical isolate 316/08, 18 h; summary of the method: as §1
[20] = system: Human immunodeficiency virus 1; assay: Antiviral activity against HIV1 infected in human MT4 cells assessed as virus-induced cytopathogenicity after 4 days by MTT assay; format: functional, organism-based; conditions: Human immunodeficiency virus 1, MT4, 96 h
Pseudomonas aeruginosa [21] = assay: Antibacterial activity against Pseudomonas aeruginosa ATCC 15442 at 400 ug/disc after 18 hrs by disc diffusion method; format: functional, organism-based; summary of the method: as §2
[22] = system: Staphylococcus epidermidis; assay: Antibacterial activity against methicillin-resistant Staphylococcus epidermidis clinical isolate 311/08 after 18 hrs by twofold serial agar dilution technique; format: functional; conditions: clinical isolate 311/08, 18 h; summary of the method: as §1
Staphylococcus aureus [23] = assay: Antibacterial activity against methicillin-susceptible Staphylococcus aureus clinical isolate 261/08 after 18 hrs by twofold serial agar dilution technique; format: functional; conditions: clinical isolate 261/08, 18 h; summary of the method: as §1
Staphylococcus aureus [24] = assay: Antibacterial activity against methicillin-susceptible Staphylococcus aureus clinical isolate 367/09 after 18 hrs by twofold serial agar dilution technique; format: functional; conditions: clinical isolate 367/09, 18 h; summary of the method: as §1
Staphylococcus aureus [25] = assay: Antibacterial activity against methicillin-resistant Staphylococcus aureus clinical isolate 275/08 after 18 hrs by twofold serial agar dilution technique; format: functional; conditions: clinical isolate 275/08, 18 h; summary of the method: as §1
[26] = system: Staphylococcus epidermidis; assay: Antibacterial activity against methicillin-resistant Staphylococcus epidermidis clinical isolate 342/09 after 18 hrs by twofold serial agar dilution technique; format: functional; conditions: clinical isolate 342/09, 18 h; summary of the method: as §1
Staphylococcus aureus [27] = assay: Antibacterial activity against methicillin-susceptible Staphylococcus aureus clinical isolate 268/08 after 18 hrs by twofold serial agar dilution technique; format: functional; conditions: clinical isolate 268/08, 18 h; summary of the method: as §1
[28] = system: Staphylococcus epidermidis; assay: Antibacterial activity against methicillin-resistant Staphylococcus epidermidis clinical isolate 315/08 after 18 hrs by twofold serial agar dilution technique; format: functional; conditions: clinical isolate 315/08, 18 h; summary of the method: as §1
Staphylococcus aureus [29] = assay: Antibacterial activity against Staphylococcus aureus NCTC 4163 at 400 ug/disc after 18 hrs by disc diffusion method; format: functional; conditions: NCTC 4163, 18 h, read-out: DIZ; summary of the method: as §2
Staphylococcus aureus [30] = assay: Antibacterial activity against methicillin-susceptible Staphylococcus aureus clinical isolate 369/09 after 18 hrs by twofold serial agar dilution technique; format: functional; conditions: clinical isolate 369/09, 18 h; summary of the method: as §1
Staphylococcus aureus [31] = assay: Antibacterial activity against Staphylococcus aureus ATCC 6538 at 400 ug/disc after 18 hrs by disc diffusion method; format: functional; conditions: ATCC 6538, 18 h, read-out: DIZ; summary of the method: as §2
Candida albicans [32] = assay: Antifungal activity against Candida albicans ATCC 90028 at 400 ug/disc after 18 hrs by disc diffusion method; format: functional, organism-based; summary of the method: as §3
Staphylococcus aureus [33] = assay: Antibacterial activity against methicillin-resistant Staphylococcus aureus clinical isolate 277/08 after 18 hrs by twofold serial agar dilution technique; format: functional; conditions: clinical isolate 277/08, 18 h; summary of the method: as §1
[34] = system: Staphylococcus epidermidis; assay: Antibacterial activity against methicillin-resistant Staphylococcus epidermidis clinical isolate 317/08 after 18 hrs by twofold serial agar dilution technique; format: functional; conditions: clinical isolate 317/08, 18 h; summary of the method: as §1
Staphylococcus aureus [35] = assay: Antibacterial activity against Staphylococcus aureus ATCC 25923 after 18 hrs by twofold serial agar dilution technique; format: functional; conditions: ATCC 25923, 18 h
Summary of the method: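 Twofold serial agar dilution on Mueller–Hinton II agar, following CLSI guidelines. Compounds were dissolved in methanol or DMSO and tested at final agar concentrations of 3.125–400 µg/mL. Final inoculum was 10^4 CFU/mL.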

Proteus vulgaris = assay: Antibacterial activity against Proteus vulgaris NCTC 4635 at 400 ug/disc after 18 hrs by disc diffusion method; format: functional, organism-based; summary of the method: as §2

| Compound | MIC (Micrococcus luteus [1]) [µg/mL] | MIC (Staphylococcus aureus [4]) [µg/mL] | MIC (Staphylococcus aureus [6]) [µg/mL] | MIC (Enterococcus hirae [7]) [µg/mL] | zone of inhibition at 400 µg/disc [8] [mm] | MIC (Staphylococcus aureus [9]) [µg/mL] | diameter of the inhibition zone (DIZ) [10] | diameter of the inhibition zone (DIZ) (Pseudomonas aeruginosa [12]) | diameter of the inhibition zone (DIZ) (Candida albicans [13]) | MIC (Bacillus subtilis [14]) [µg/mL] | zone of inhibition at 400 µg/disc (Bacillus subtilis [15]) [mm] | zone of inhibition at 400 µg/disc (Staphylococcus aureus [16]) [mm] | MIC (Staphylococcus aureus [17]) [µg/mL] | MIC (Micrococcus luteus [18]) [µg/mL] | diameter of the inhibition zone (DIZ) (Pseudomonas aeruginosa [21]) | MIC (Staphylococcus aureus [23]) [µg/mL] | MIC (Staphylococcus aureus [24]) [µg/mL] | MIC (Staphylococcus aureus [25]) [µg/mL] | MIC (Staphylococcus aureus [27]) [µg/mL] | zone of inhibition at 400 µg/disc (Staphylococcus aureus [29]) [mm] | also measured |
| --- | --- | --- | --- | --- | --- | --- | --- | --- | --- | --- | --- | --- | --- | --- | --- | --- | --- | --- | --- | --- | --- |
| Fc1ccc(NC(=S)Nc2nc[nH]n2)cc1 | 6.25 (≈ 26.3 µM) | 50 (≈ 211 µM) | 50 (≈ 211 µM) | 400 (≈ 1690 µM) | 16 | 50 (≈ 211 µM) | inactive | inactive | inactive | 12.5 (≈ 52.7 µM) | 22 | 11 | 50 (≈ 211 µM) | 6.25 (≈ 26.3 µM) | inactive | 50 (≈ 211 µM) | 50 (≈ 211 µM) | 100 (≈ 421 µM) | 100 (≈ 421 µM) | 14 | MIC [2]: 50 µg/mL (≈ 211 µM); MIC [3]: 50 µg/mL (≈ 211 µM); MIC [5]: 50 µg/mL (≈ 211 µM); zone of inhibition at 400 µg/disc (Enterococcus hirae [11]): 11 mm; MIC [19]: 100 µg/mL (≈ 421 µM); EC50 [20]: > 100 µM; MIC [22]: 50 µg/mL (≈ 211 µM); MIC [26]: 50 µg/mL (≈ 211 µM); MIC [28]: 50 µg/mL (≈ 211 µM); MIC (Staphylococcus aureus [30]): 50 µg/mL (≈ 211 µM); zone of inhibition at 400 µg/disc (Staphylococcus aureus [31]): 14 mm; diameter of the inhibition zone (DIZ) (Candida albicans [32]): inactive; MIC (Staphylococcus aureus [33]): 50 µg/mL (≈ 211 µM); MIC [34]: 50 µg/mL (≈ 211 µM); MIC (Staphylococcus aureus [35]): 50 µg/mL (≈ 211 µM); diameter of the inhibition zone (DIZ) (Proteus vulgaris): inactive |
| Fc1cccc(NC(=S)Nc2nc[nH]n2)c1 | 50 (≈ 211 µM) | 12.5 (≈ 52.7 µM) | 25 (≈ 105 µM) | 400 (≈ 1690 µM) | 22 | 12.5 (≈ 52.7 µM) | inactive | inactive | inactive | 50 (≈ 211 µM) | 32 | 18 | 25 (≈ 105 µM) | 50 (≈ 211 µM) | inactive | 25 (≈ 105 µM) | 12.5 (≈ 52.7 µM) | 25 (≈ 105 µM) | 25 (≈ 105 µM) | 16 | zone of inhibition at 400 µg/disc (Enterococcus hirae [11]): 16 mm; MIC (Staphylococcus aureus [30]): 12.5 µg/mL (≈ 52.7 µM); zone of inhibition at 400 µg/disc (Staphylococcus aureus [31]): 15 mm; diameter of the inhibition zone (DIZ) (Candida albicans [32]): inactive; MIC (Staphylococcus aureus [33]): 12.5 µg/mL (≈ 52.7 µM); MIC (Staphylococcus aureus [35]): 50 µg/mL (≈ 211 µM); diameter of the inhibition zone (DIZ) (Proteus vulgaris): inactive |
| Fc1ccccc1NC(=S)Nc1nc[nH]n1 | 100 (≈ 421 µM) | > 400 | > 400 | 400 (≈ 1690 µM) | 11 | > 400 | inactive | inactive | inactive | 100 (≈ 421 µM) | 20 | 12 | > 400 | 100 (≈ 421 µM) | inactive | > 400 | > 400 | > 400 | > 400 | 12 | diameter of the inhibition zone (DIZ) (Enterococcus hirae [11]): inactive; MIC (Staphylococcus aureus [30]): > 400 µg/mL; zone of inhibition at 400 µg/disc (Staphylococcus aureus [31]): 12 mm; diameter of the inhibition zone (DIZ) (Candida albicans [32]): inactive; MIC (Staphylococcus aureus [33]): > 400 µg/mL; MIC (Staphylococcus aureus [35]): 200 µg/mL (≈ 843 µM); diameter of the inhibition zone (DIZ) (Proteus vulgaris): inactive |
